Hits are enriched below; roughly 3.7% of the tested compounds scored in any of these assays.
KCNQ1 inh = inhibitors of human KCNQ1 potassium channel | AID 2642 | B-score at 10 µM | 310,000 compounds, 1.3% hits | CHO-K1 KCNQ1, FluxOR thallium flux fluorescence; hits give high values;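 active = compounds whose thallium flux B-score, printed positive for inhibition, exceeds three library SD while starting fluorescence stays within three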;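 also: channel opened by potassium depolarization with thallium stimulus after 20 min compound exposure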
Kir21 block = Kir2.1 (mouse) channel inhibition | P35561 | HEK293-Kir2.1, FluxOR thallium flux fluorescence; hits give low values | B-score at 10 µM | 310,000 compounds, 0.85% hits;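 active = fluorescence ratio B-score at or below minus 3 SD of library scores, with starting-brightness B-score within 2 SD, cut at about -4.2 in these data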;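 also: channel flux triggered by added potassium and thallium sulfate stimulus; B-score of peak minus minimum fluorescence over baseline after thallium stimulus; more negative B-score means stronger Kir2.1 block with less thallium influx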
Target sequence (P35561 whole entry, looked up): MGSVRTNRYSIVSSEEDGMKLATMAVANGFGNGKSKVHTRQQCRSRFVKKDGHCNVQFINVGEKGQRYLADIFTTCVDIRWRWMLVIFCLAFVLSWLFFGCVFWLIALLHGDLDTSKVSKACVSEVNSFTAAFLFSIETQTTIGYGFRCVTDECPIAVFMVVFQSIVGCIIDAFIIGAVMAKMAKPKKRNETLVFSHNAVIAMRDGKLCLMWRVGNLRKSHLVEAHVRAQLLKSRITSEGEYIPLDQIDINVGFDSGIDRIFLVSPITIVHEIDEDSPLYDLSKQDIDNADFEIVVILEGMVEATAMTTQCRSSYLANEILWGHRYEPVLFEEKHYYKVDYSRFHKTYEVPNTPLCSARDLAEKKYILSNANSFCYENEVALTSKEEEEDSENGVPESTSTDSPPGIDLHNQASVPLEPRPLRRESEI
KCNK3 block = human KCNK3 channel inhibition, primary screen; O14649; CHO-KCNK3 thallium flux, FluxOR fluorescence; hits give low values; B-score at 10 µM; 340,000 compounds, 0.84% hits;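 active = B-score under library mean minus 4 SD, starting fluorescence ratio at most library mean plus 5 SD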;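 also: more negative B-score means stronger inhibition of thallium flux through KCNK3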
KCNQ1 act = potentiates or activates the human KCNQ1 potassium channel | CHO-K1 KCNQ1, thallium flux FluxOR fluorescence; hits give high values | B-score at 10 µM | 310,000 compounds, 0.35% hits;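 active = fluorescence ratio B-score, a plate-corrected score, at least three library SD, with initial intensity B-score within 5 SD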
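Doses: Single concentration per compound, DMSO matched to controls | Test system: KCNQ1-transfected CHO-K1 cells | Timing: 90 min dye loading and 20 min compound exposure, both at room temperature | Measured by: Kinetic FluxOR thallium fluorescence, 10-s 1-Hz baseline, 110-s post-stimulus read | Medium: Assay buffer with matched DMSO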
hERG rescue = compounds protecting human hERG from proarrhythmic drug block. 310,000 compounds, 0.51% hits. activation (rescue from dofetilide block), less the hit threshold, % at 10 µM. CHO-hERG, FluxOR thallium flux, dofetilide IC70 present. Q12809;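 active = activation above the mean of controls blocked by dofetilide plus 5 SD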;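 also: thallium influx through hERG after potassium depolarization seen as dye fluorescence rise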
KCNK9 block = blocks the human KCNK9 two-pore domain potassium channel; Q9NPC2; HEK293 KCNK9, FluxOR thallium flux fluorescence; hits give low values; B-score at 10 µM; 310,000 compounds, 1.2% hits; AID 488922;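 active = ratio B-score over 3 SD below the library mean, with starting fluorescence within 5 SD of its mean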;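 also: negative B-score means less thallium flux so channel inhibition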
A number is an active result.

For Cc1cccc(N2CCN(C(=O)c3ccc(S(=O)(=O)N(C)c4ccccc4)cc3)CC2)c1C the results were KCNK3 block inactive.
For CC(C)C[C@H]1CNC(=S)N1CC1CCN(CCCCc2ccccc2)CC1 the results were KCNK3 block inactive.
`COc1ccc(CNCC(O)(c2ccccc2)c2ccc(Cl)cc2)cc1` (stereo unspecified) gave KCNQ1 inh inactive, Kir21 block -5.9, KCNK3 block inactive, KCNQ1 act inactive, hERG rescue inactive and KCNK9 block inactive.
Screening CC1CCCN(CC(O)COc2ccc(S(=O)(=O)N3CCCC3)cc2[N+](=O)[O-])C1 (stereo unspecified) returned KCNK3 block inactive.
CCCN(CCC)C(=S)NC1CC2C=CC1C2 (stereo unspecified) was read as KCNQ1 inh inactive, Kir21 block -4.7, KCNK3 block inactive, KCNQ1 act inactive, hERG rescue inactive and KCNK9 block inactive.
Cc1cccc(/C=C/C(=O)c2ccc([N+](=O)[O-])o2)c1 was read as KCNQ1 inh 8, Kir21 block inactive, KCNK3 block inactive, KCNQ1 act inactive, hERG rescue inactive and KCNK9 block inactive.
Screening Cc1ccc(-c2cn(-c3ccccc3)c(SCC(N)=O)n2)cc1C returned KCNQ1 inh inactive, Kir21 block inactive, KCNK3 block inactive, KCNQ1 act inactive, hERG rescue inactive and KCNK9 block inactive.
Cc1ccc(S(=O)(=O)N(CC(=O)N/N=C/c2ccco2)Cc2ccccc2)cc1 was read as KCNQ1 inh inactive, Kir21 block inactive, KCNK3 block inactive, KCNQ1 act inactive, hERG rescue inactive and KCNK9 block inactive.
c1cc(C2CCN(Cc3nc(-c4ccc5c(c4)OCO5)no3)CC2)ccn1 was read as KCNQ1 inh inactive, Kir21 block inactive, KCNK3 block inactive, KCNQ1 act inactive, hERG rescue inactive and KCNK9 block inactive.
For O=C1c2ccccc2NC(c2ccc(Br)o2)N1O (stereo unspecified) the results were KCNK3 block inactive.
COc1ccccc1NS(=O)(=O)c1ccc(C)c(NS(=O)(=O)c2cc(NC(C)=O)ccc2OC)c1 was read as KCNK3 block inactive.
For CC1CCCC(NC(=O)c2cccs2)C1C (stereo unspecified) the results were KCNK3 block inactive.
For CCCCNc1c(-c2cccc(-c3ccc(OC)cc3)c2)nc2cc(C)ccn12 the results were KCNK3 block -8.74.
`Cc1ccc(OCC(=O)NC(=S)Nc2ccc(Br)cn2)cc1` gave KCNQ1 inh inactive, Kir21 block inactive, KCNK3 block inactive, KCNQ1 act 9, hERG rescue 12 and KCNK9 block inactive.
For Cc1cc(C(=O)CSc2nc3ccccc3c(=O)n2C)c(C)n1Cc1ccc2c(c1)OCO2 the results were KCNQ1 inh inactive, Kir21 block inactive, KCNK3 block inactive, KCNQ1 act inactive, hERG rescue inactive and KCNK9 block -7.9.
For C=C(C)CSc1cc(C)c(C#N)c2nc3ccccc3n12 the results were KCNQ1 inh 6, Kir21 block inactive, KCNK3 block inactive, KCNQ1 act inactive, hERG rescue inactive and KCNK9 block inactive.
Screening COc1ccccc1NC(=O)COC(=O)CCc1ccc(S(=O)(=O)N2CCOCC2)cc1 returned KCNK3 block inactive.
`CCC1CCCCN1c1nc(-c2ccncc2)nc2ccccc12` (stereo unspecified) gave KCNQ1 inh inactive, Kir21 block inactive, KCNK3 block inactive, KCNQ1 act inactive, hERG rescue inactive and KCNK9 block -6.85.
Cc1ccc(CSCCNS(=O)(=O)c2ccc([N+](=O)[O-])cc2)cc1 was read as KCNQ1 inh inactive, Kir21 block -4.37, KCNK3 block inactive, KCNQ1 act inactive, hERG rescue inactive and KCNK9 block inactive.
